Results: PMC4844355 (Cellular and Molecular Gastroenterology and Hepatology, 2016)
Converted amounts (≈) assume the structure as drawn. “Also recorded” adds a separate entry of the source.

Legend:
human wild-type CFTR = human wild-type CFTR (Homo sapiens, UniProt P13569); assay: Short-circuit current in FRT cells expressing wild-type human CFTR; assay type: cell-based
Summary of the method: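 FRT cells stably expressing wild-type human CFTR grown on porous filters. Basolateral membrane permeabilized with 250 μg/mL amphotericin B. Apical side given a Cl⁻ gradient (65 mmol/L NaCl replaced by Na gluconate, 2 mmol/L CaCl2) against HEPES-buffered basolateral saline, pH 7.3, 37°C. Forskolin, test compound, then CFTRinh-172 (10 μmol/L) added. Concentration dependence: mean ± SEM, n = 3 cultures.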

ΔF508-CFTR = ΔF508-CFTR (Homo sapiens, UniProt P13569, DEL508-508); assay: Short-circuit current in FRT cells expressing ΔF508-CFTR; assay type: cell-based; conditions: FRT cells expressing ΔF508-CFTR after overnight incubation with corrector VX-809
Summary of the method: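 Short-circuit current in FRT cells expressing ΔF508-CFTR, pre-corrected with 3 μmol/L VX-809 at 37°C for 24 h. Responses recorded to added forskolin, test compound and VX-770, with CFTRinh-172 (10 μmol/L) where indicated. Traces representative of 3 experiments.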

cAMP = assay: GloSensor luminescence cAMP assay in FRT null cells; assay type: cell-based, rat; conditions: 5 μmol/L, 10 minutes
Summary of the method: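 FRT null cells stably transfected with a GloSensor cAMP plasmid, grown to confluence and washed 3× in PBS. Incubated 10 min with 5 μmol/L test compound, without or with forskolin (100 nmol/L). cAMP read by luminescence. Positive controls: forskolin 100 nmol/L and 20 μmol/L, forskolin plus IBMX 100 μmol/L. Mean ± SEM, n = 4–8.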

[1] = tested on: loperamide-induced mouse model of constipation; assay: Loperamide-induced constipation model in wild-type mice; assay type: in vivo; conditions: for Stool weight, pellet number and water content (3 hours): 10 mg/kg intraperitoneal, loperamide-treated wild-type mice; for Normalization of stool output as percent of the maximal CFTRact-J027 response: 0.5 mg/kg oral
Summary of the method: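 Female CD1 mice (8–10 wk) given loperamide 0.3 mg/kg IP. Test compound (0.1–10 mg/kg) or vehicle given IP at the same time, or orally 1 h before. Mice then housed singly in metabolic cages and stool collected for 3 h: total weight, pellet number, and water content after drying at 80°C for 24 h. Mean ± SEM; 6 mice per group, dose-response 4–6 per group.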

[2] = tested on: cystic fibrosis mice (ΔF508 homozygous); assay type: in vivo, mouse; conditions: loperamide model; cystic fibrosis mice lacking functional CFTR
Summary of the method: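 ΔF508-homozygous cystic fibrosis mice run in the same loperamide protocol as wild-type mice (0.3 mg/kg IP, test compound or vehicle). Stool collected for 3 h in metabolic cages; weight, pellet number, and water content measured after drying at 80°C for 24 h. 3–6 mice per group.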

[3] = tested on: loperamide-treated wild-type mice; assay: Whole-gut transit time in loperamide-treated wild-type mice; assay type: in vivo, mouse; conditions: 10 mg/kg IP with loperamide at zero time
Summary of the method: (§1)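 Marker (200 μL; 5% Evans Blue, 5% gum Arabic) given by oral gavage at zero time. At the same time, loperamide (0.3 mg/kg) and test compound (10 mg/kg) or vehicle given IP, to wild-type or cystic fibrosis mice. Whole-gut transit time taken as the time the marker appears in stool.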

cystic fibrosis mice = assay: Whole-gut transit time in cystic fibrosis mice; assay type: in vivo, mouse; conditions: 10 mg/kg IP
Summary of the method: as §1

[4] = tested on: isolated mouse ileum and colon strips; assay: Ex vivo contractility of isolated intestinal strips; conditions: added alone or in the presence of 10 μmol/L loperamide
[5] = tested on: closed midjejunal loops in wild-type mice; assay: Intestinal fluid secretion in closed midjejunal loops, wild-type mice; assay type: in vivo, mouse; conditions: 100 μg per loop, 90 minutes
Summary of the method: (§2)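 Mice fasted 24 h with 5% dextrose water only, then anaesthetised with isoflurane and kept at 36–38°C. Closed midjejunal loops (2–3 cm) tied off by sutures and injected with 100 μL vehicle or 100 μg test compound in vehicle. Incision closed and mice recovered. Loops removed at 90 min; loop weight/length taken as fluid secretion. 4 loops per group.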

[6] = tested on: closed midjejunal loops in cystic fibrosis mice; assay: Intestinal fluid secretion in closed midjejunal loops, cystic fibrosis mice; assay type: in vivo, mouse; conditions: 100 μg per loop, 90 minutes
Summary of the method: as §2

[7] = tested on: closed midjejunal loops of cystic fibrosis mice; assay: Intestinal fluid absorption in closed midjejunal loops, cystic fibrosis mice; assay type: in vivo, mouse; conditions: 100 μg per loop, 30 minutes
[8] = In vitro metabolic stability in mouse liver microsomes; assay type: in vitro ADME
Summary of the method: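 Test compound (5 μmol/L) incubated at 37°C for set times with mouse liver microsomes (1 mg protein/mL) in 100 mmol/L potassium phosphate with 1 mmol/L NADPH. Reaction chilled on ice and extracted with ice-cold ethyl acetate, then centrifuged. Supernatant dried, residue taken up in acetonitrile:water 3:1, and parent measured by LC-MS.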

[9] = Pharmacokinetics in mice after bolus IP or oral administration; assay type: in vivo, mouse
Summary of the method: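 Female CD1 mice dosed once with 10 mg/kg test compound in saline containing 5% DMSO and 10% Kolliphor HS 15, IP or orally. Blood taken by orbital puncture at 15, 30, 60, 150, 240 and 360 min, and plasma separated by centrifugation. Levels measured by LC-MS against calibration standards spiked into untreated mouse plasma. Mean ± SEM, 3 mice per group.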

FRT cells = assay: In vitro cytotoxicity by Alamar Blue assay; assay type: cell-based, rat
Summary of the method: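 FRT cells exposed to 25 μmol/L test compound for 8 and 24 h, with viability read by Alamar Blue. Mean ± SEM, n = 3 cultures.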

[10] = 7-day oral toxicity study in mice; assay type: in vivo, mouse
Summary of the method: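 Mice received 10 mg/kg test compound or vehicle orally once daily for 7 days. One hour after the last dose, loperamide 0.3 mg/kg IP was given and stool was collected for 3 h. At 4 h after the last dose: complete blood count, serum chemistry, body weight and lung wet/dry weight ratio. Mean ± SEM, 5 mice per group.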

loperamide-treated mice = assay: Efficacy in loperamide model after 7-day chronic oral administration; assay type: in vivo, mouse; conditions: 10 mg/kg orally for 7 days, loperamide 1 hour after final dose
Solubility limit = assay type: physicochemical
[11] = tested on: constipation-predominant irritable bowel syndrome patients; conditions: cited from earlier work
[12] = tested on: chronic constipation patients; conditions: placebo 0.9; cited from earlier work
[13] = 10 mg/kg orally once a day for 7 days
[14] = 10 mg/kg orally once per day for 7 days, mean ± SEM, 5 mice

For `Nc1ccc([N+](=O)[O-])cc1-c1nc2ccccc2n(Cc2ccccc2)c1=O` [CFTRact-J027, 3-(2-amino-5-nitrophenyl)-1-benzylquinoxalin-2(1H)-one], the “CFTR activation at 3 μmol/L” value (human wild-type CFTR; FRT cells expressing wild-type CFTR, 3 μmol/L) was “nearly full activation”, the “CFTR activation (short-circuit current)” value (human wild-type CFTR; FRT cells, wild-type CFTR, forskolin produced minimal further increase) was “fully activated CFTR” and the “CFTR activation in the absence of forskolin” value (human wild-type CFTR; FRT cells, wild-type CFTR, no forskolin, data not shown) was “Little CFTR activation”. The “Potentiation of ΔF508-CFTR” value (ΔF508-CFTR) was “only a weak potentiator; also recorded: substantially less potent than ivacaftor”, the “Cellular cAMP, compound added alone” value (cAMP) was “does not increase cellular cAMP” and the “Cellular cAMP, compound added together with forskolin” value (cAMP; with forskolin) was “does not increase cAMP further”. The “Stool weight, pellet number and water content (3 hours)” value [1] was “normalized each of the stool parameters”, the “Stool output and water content, oral administration” value ([1]; 10 mg/kg oral 1 hour before loperamide, loperamide-treated mice) was “effective in normalizing stool output and water content” and the “Stool output and water content in control mice, oral administration” value ([1]; 10 mg/kg oral, control mice) was “no effect”. For the same compound, the “Stool output or water content in control mice” value ([1]; intraperitoneal, control (non-loperamide-treated) mice) was “did not affect stool output or water content”, the “50% effective dose, IP administration” value ([1]; loperamide model, intraperitoneal) was 2 mg/kg and the “Stool output and water content in cystic fibrosis mice” value [2] was “without effect”. For the same compound, the Whole-gut transit time [3] was “normalized”, the “Whole-gut transit time in cystic fibrosis mice” value (cystic fibrosis mice) was “no effect” and the Intestinal contraction [4] was “no effect”. The “Increase in loop weight/length ratio (fluid secretion)” value [5] was 140%, the “Loop fluid secretion in cystic fibrosis mice” value [6] was “without effect” and the Intestinal fluid absorption [7] was “did not affect intestinal fluid absorption”. The “Original compound remaining at 60 minutes” value ([8]; mouse liver microsomes, 60 minutes) was 7%, the half-life at 5 μmol/L ([8]; mouse, liver microsomes) was roughly 21 min and the half-life ([9]; female, CD1, mouse, serum, ip, 10 mg/kg) was roughly 16 min. For the same compound, the concentration at 30 minutes ([9]; female, CD1, mouse, serum, po, 10 mg/kg) was 180 nM, the “Serum concentration at 150 minutes after IP administration” value ([9]; mice, 10 mg/kg IP, 150 minutes) was “undetectable” and the “Blood levels after oral administration” value ([9]; mice, 10 mg/kg oral) was “less than 200 nmol/L”. The “Serum concentration at other time points after oral administration” value ([9]; mice, 10 mg/kg oral, time points other than 30 minutes) was “undetectable”, the Oral bioavailability ([9]; mice, 10 mg/kg oral, 10 mg/kg) was “minimal bioavailability; also recorded: very low bioavailability” and the “Non-cytotoxic concentration relative to EC50 for CFTR activation” value (FRT cells; 25 μmol/L versus EC50) was “more than 100 fold”. The “Cytotoxicity (Alamar Blue)” value (FRT cells; 25 μmol/L, FRT cells, 8 and 24 hours) was “did not show cytotoxicity”, the Body weight [10, 13] was “did not change body weight” and the “Lung water content (lung wet/dry weight ratio)” value [10, 13] was “normal lung water content”. The “Major serum chemistry and blood parameters” value [10, 13] was “did not affect the major serum chemistry and blood parameters”, the ALP level [10, 14] was 53 ± 2.5 U/L and the ALT level [10, 14] was 44 ± 6 U/L. The AST level [10, 14] was 105 ± 11 U/L, the Albumin level [10, 14] was 2.9 ± 0.03 g/dL and the BUN level [10, 14] was 18.4 ± 1.2 mg/dL. For the same compound, the Bicarbonate level [10, 14] was 16 ± 1.7 mmol/L, the CK level [10, 14] was 312 ± 62 U/L and the Calcium level [10, 14] was 8.5 ± 0.04 mg/dL. For the same compound, the Chloride level [10, 14] was 115 ± 1 mmol/L, the Cholesterol level [10, 14] was 121 ± 6 mg/dL and the Creatinine level [10, 14] was 0.2 ± 0 mg/dL. It also gave a Globulin level [10, 14] of 2.2 ± 0.1 g/dL, a Glucose level [10, 14] of 164 ± 6 mg/dL and a Hemoglobin level [10, 14] of 12.8 ± 0.3 g/dL. For the same compound, the Leukocyte level [10, 14] was 1.9 ± 0.5 10^3/μL, the Phosphorus level [10, 14] was 6.8 ± 0.3 mg/dL and the Potassium level [10, 14] was 4.4 ± 0.1 mmol/L. For the same compound, the Sodium level [10, 14] was 151 ± 0.7 mmol/L, the Thrombocyte level [10, 14] was 900 ± 48 10^3/μL and the Total bilirubin level [10, 14] was 0.1 ± 0 mg/dL. The Total protein level [10, 14] was 5.2 ± 0.1 g/dL, the “Stool output and water content after chronic administration” value (loperamide-treated mice) was “remained effective in normalizing stool output and water content” and the solubility (Solubility limit) was roughly 25 µM (≈ 9.31 µg/mL).

With `Cn1c(=O)c(-c2cc([N+](=O)[O-])ccc2N)nc2ccccc21` [inactive chemical analog of CFTRact-J027, 3-(2-amino-5-nitrophenyl)-1-(methyl)-2(1H)-quinoxalinone] the “Stool weight, pellet number and water content (3 hours)” value [1] was “not effective”.

In the case of `CCCCC(F)(F)[C@@]1(O)CC[C@H]2[C@@H](CC(=O)[C@@H]2CCCCCCC(=O)O)O1` [lubiprostone, reference compound], the “Normalization of stool output as percent of the maximal CFTRact-J027 response” value ([1]; loperamide-treated mice) is given as 50% and the Overall response rate [11] is given as “approximately 13%”.

For linaclotide [reference compound], the “Normalization of stool output as percent of the maximal CFTRact-J027 response” value ([1]; loperamide-treated mice) is given as 35% and the CSBM per week [12] is given as roughly 2.5.
